We go through 167 variants from the RNAGym collection of RNA variant scans (doi:10.1126/science.aae0568).

This sample holds only a part of the variants without activity.

B1: tRNA (parent)
chain: GUUCCGUUGGCGUAAUGGUAACGCGUCUCCCUCCUAAGGAGAAGACUGCGGGUUCGAGUCCCGUACGGAACG

In the data set the parent is B1. Kind of data set: yeast fitness relative to wild type (ratio to wild type); higher = fitter; tRNA-Arg(CCU), competitive growth, 37 C, YPD. In outline: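 Variants of the tRNA-Arg(CCU) gene were chemically synthesised with a 3% per-site mutation rate across 69 sites and placed at the native genomic locus in Saccharomyces cerevisiae. Six parallel replicates of the pooled strains were competed in YPD at 37°C for 24 hours, and gene amplicons from the start and end populations were read by 100-nucleotide paired-end sequencing. Darwinian fitness relative to wild type was derived from changes in genotype frequencies. Genotypes required ≥ 100 starting reads, and estimates < 0.5 were set to 0.5.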
In the case of U7G C49U A65G, the yeast fitness is 0.83.
In the case of U7G C22A U64C A70C it was not above 0.5; in that of U7G A20C G41A G50A C60U C66G, not above 0.5.
Regarding U7G G12A G25A C33G G58A G67A, the yeast fitness is not above 0.5.
Turning to U7G A14G U35G A43G U59A, the yeast fitness turned out to be 0.669.
In the case of U7G A40C C55G it was 0.591.
Take U7G A20U C46G: the yeast fitness is 0.562.
Turning to U7G U13C A37U C60G, the yeast fitness was not above 0.5.
In the case of U7G C61U G68A, the yeast fitness stood at 0.533.
To U7C U35C A37C belongs 0.732; to U7G A14C C30G C66U, not above 0.5.
Regarding U7G C11G C34U G41A U64A, the yeast fitness was not above 0.5.
In the case of U7G A36U it was 0.777; in that of U7G C11G C33G G56C C62G, not above 0.5; in that of U7G G12A U13C C33U C34U A42C G50A, not above 0.5.
Regarding U7G C55G G63A G68C, the yeast fitness stood at 0.525.
With U7G C22U G51C G58A, the yeast fitness is not above 0.5.
In the case of U7G G18A G48A it was not above 0.5; in that of U7G A14U U19A C22U C61A U64A A69U, 0.543; in that of U7G G12A, 0.816.
Regarding U7G G25A C49G, the yeast fitness was determined as 0.542.
To U7G A21U C29A C55A belongs 0.604.
Regarding U7G A37U G50C, the yeast fitness was not above 0.5.
To U7G A65G belongs 1.03; to U7G A37G C55G, not above 0.5; to U7G G10C, 0.709.
With U7G A42G, the yeast fitness came to 0.837.
Regarding U7G G63A G67C, the yeast fitness is not above 0.5.
As for U7G C24G C27U C29A, the yeast fitness is 0.6.
In the case of U7G C11G C34U G41A C46U it was not above 0.5; in that of U7C U28C G41A A42C G50C A70G, 0.572; in that of U7G C30U G38A G50A U59C, not above 0.5.
With U7G G9A, the yeast fitness came out at 0.827.
In the case of U7G A45C C49U, the yeast fitness came to 0.508.
Take U7G C27U A57C A70U: the yeast fitness is not above 0.5.
To U7G C30A A65C belongs 1.06.
Take U7C U28A G48C C62U A70C: the yeast fitness was not above 0.5.
For the variant U7G C24A C27A, the yeast fitness is not above 0.5.
On to U7G G44A C61U, for which the yeast fitness is 0.689.
For U7G C34G A43U, the yeast fitness was found to be 0.661.
U7G C27A: the yeast fitness was 0.744.
For U7C U59C, the yeast fitness amounted to 0.846.
Turning to U7G C11G C34U G41A A65C C66U, the yeast fitness is not above 0.5.
As for U7G G10C G58A, the yeast fitness was not above 0.5.
To U7G C61A belongs 0.708; to U7G C61U A70G, 0.669; to U7G C27G A40U G58C, not above 0.5.
For U7G C22U G52A C55U, the yeast fitness is not above 0.5.
Turning to U7G C24G A65U C66U, the yeast fitness is not above 0.5.
As to U7G C22G, the yeast fitness was found to be 0.726.
On to U7G C22A, for which the yeast fitness was found to be 0.653.
For U7G A21C G44C, the yeast fitness was found to be 0.545.
In the case of U7G G9A A20U C31G C34U G67U it was not above 0.5.
In the case of U7G G58A, the yeast fitness was found to be 0.942.
In the case of U7G A15C C24U A43G G51A U54C it was 0.634; in that of U7G C55G G68C, 0.6.
For U7C U64C, the yeast fitness stood at 0.88.
On to U7G A15C U16A C33G A37C C49A C61U, for which the yeast fitness stood at 0.525.
On to U7G C27U C33U C66U, for which the yeast fitness was not above 0.5.
For the variant U7G C11G C34U A37U C46A G51A, the yeast fitness was not above 0.5.
As to U7G U16G C61U, the yeast fitness is not above 0.5.
Regarding U7C U32A, the yeast fitness was 0.761.
On to U7G G67C, for which the yeast fitness came out at 0.856.
With U7G U8G C31U U35A U47C, the yeast fitness was not above 0.5.
As for U7G C27U C33U A57U, the yeast fitness was not above 0.5.
To U7G A36G A45G C49U belongs 0.641.
As for U7G U19A C34U C66U, the yeast fitness was 0.588.
In the case of U7G A42C G44C A65C it was 1.08; in that of U7G C27A A36C A42U U64G A70U, not above 0.5; in that of U7C U32G C33G U59C, not above 0.5.
In the case of U7G A14U U26A C61A it was not above 0.5; in that of U7G G25C C60A, 0.623.
Take U7G C11U G12C C33U G63C G68U: the yeast fitness was not above 0.5.
For U7G C30G G56A, the yeast fitness was determined as 0.505.
Turning to U7G A20G C60U C61G, the yeast fitness was not above 0.5.
In the case of U7G A14G U35G A43G it was 0.557.
On to U7C U32C A45U G67A, for which the yeast fitness was not above 0.5.
With U7G C29U, the yeast fitness turned out to be 0.775.
On to U7G A20U C46G A57U A69C, for which the yeast fitness is 0.623.
Turning to U7C U28A C31U C55G C66U, the yeast fitness is not above 0.5.
With U7G A20G U32G A43C A45U, the yeast fitness is not above 0.5.
Regarding U7G C27G A40U G68C, the yeast fitness is not above 0.5.
Consider U7G A14U, for which the yeast fitness is 0.675.
To U7C U47C U54C C55G belongs not above 0.5.
For the variant U7G G23C C30G A36U C61U A65U, the yeast fitness was determined as 0.527.
With U7C U32G G56U, the yeast fitness is not above 0.5.
Regarding U7G C29A A69G, the yeast fitness is not above 0.5.
U7G A43G: the yeast fitness came out at 0.806.
Turning to U7G A43U, the yeast fitness was found to be 0.914.
Take U7G G23C U54A A57C A70U: the yeast fitness was not above 0.5.
In the case of U7G C55G G56C, the yeast fitness came out at 0.608.
In the case of U7G C46U it was 0.987.
To U7G G9A C31G C33U A36G belongs not above 0.5.
Take U7G C34A C46G A65C: the yeast fitness stood at 0.746.
As for U7G A45C G51C U53C, the yeast fitness was not above 0.5.
Regarding U7C U53A G56C G63A, the yeast fitness was not above 0.5.
To U7G U8G A15C belongs 0.543.
On to U7G A70G, for which the yeast fitness is 0.993.
As for U7G G48A, the yeast fitness turned out to be 0.847.
As to U7G G56A, the yeast fitness turned out to be 1.06.
As for U7G C11G C30G C33G G48C C60A, the yeast fitness was not above 0.5.
To U7G G23C A45U G51C belongs not above 0.5; to U7G C33G G48C U64C, 0.531; to U7G G44C, 0.666.
For U7G C31G A36C, the yeast fitness was not above 0.5.
In the case of U7G G12C G23C C29G it was 0.739; in that of U7G G12C G23C C29G C60A, not above 0.5; in that of U7G A14U C30A, not above 0.5.
On to U7G C33G, for which the yeast fitness turned out to be 0.654.
Take U7G C33U: the yeast fitness came out at 0.749.
U7G U13C G52A A57C A65C: the yeast fitness was not above 0.5.
To U7G A43G C46G G63A belongs not above 0.5; to U7G C34G A36C C62G G68C, not above 0.5; to U7G A14G C22U G38A C55A G67A, not above 0.5.
For the variant U7G C46U C60A G67A, the yeast fitness is not above 0.5.
For the variant U7G C60U G63C, the yeast fitness came out at 0.585.
Regarding U7G C27A A36C A42U U64G, the yeast fitness was determined as 0.528.
For the variant U7G C11G C34U G41A C49U, the yeast fitness is not above 0.5.
In the case of U7G A57U, the yeast fitness was 0.599.
For the variant U7G G9C G50C, the yeast fitness stood at 0.668.
To U7G A15U A45C C46U G56A G67C belongs not above 0.5; to U7G C30A C62A, not above 0.5; to U7G C24A C46G U59C C62G, not above 0.5.
As to U7G A37U A70U, the yeast fitness turned out to be 0.542.
Take U7G C30A A69C: the yeast fitness was found to be 0.798.
To U7G A40C G67C belongs not above 0.5.
To U7G C11U G58A belongs 0.589; to U7C U47G, not above 0.5.
With U7G U19A C30G C33U C61G, the yeast fitness was not above 0.5.
In the case of U7G G48A C62U, the yeast fitness turned out to be 0.628.
To U7G G12A G25A C33G C62U belongs not above 0.5.
To U7G A14C G63C belongs not above 0.5.
To U7G A37C belongs 0.757.
As to U7G A37U, the yeast fitness is 0.72.
Regarding U7G A37G, the yeast fitness stood at 0.633.
Take U7G A15G C33G: the yeast fitness was not above 0.5.
In the case of U7G C33U A42C A43C C49U A69U it was not above 0.5; in that of U7G C30U G38A C60U, 0.582.
On to U7G G9A A43C, for which the yeast fitness worked out at 0.515.
Take U7G C11U G12C C33U: the yeast fitness was not above 0.5.
For U7G G48A G68U A70C, the yeast fitness turned out to be 0.541.
Regarding U7G C29U U47G, the yeast fitness was not above 0.5.
Take U7G C11G C34U A40G G41A: the yeast fitness was not above 0.5.
U7G A21U C30U A40C: the yeast fitness was not above 0.5.
For the variant U7C U35G U64C A70G, the yeast fitness is not above 0.5.
As to U7G A15U C62U C66A, the yeast fitness was not above 0.5.
Consider U7G U26C, for which the yeast fitness was found to be 0.88.
In the case of U7G A14G C22U G38A C55A, the yeast fitness was 0.555.
Turning to U7G C27A C29U A40U, the yeast fitness is not above 0.5.
To U7G G68C belongs 0.895; to U7G G9A C31G A36G, 0.576; to U7G A69C, 0.851.
In the case of U7G C49U it was 0.957; in that of U7G C49G, 0.729; in that of U7G C62G, 0.603.
Take U7G G12A U13A: the yeast fitness was found to be 0.565.
To U7G G58C C66U belongs 0.645; to U7G A21U A40G G67A, not above 0.5.
For the variant U7G G25C G58C, the yeast fitness was 0.558.
For the variant U7G A21U C29A C55A A69U, the yeast fitness was not above 0.5.
To U7G A20U belongs 0.742; to U7G A14C A20G C22U C49G G56C A70G, not above 0.5; to U7G G48A A69C, 0.697.
Regarding U7G G10C C33U U53G C60A G68U A69C, the yeast fitness came out at 0.776.
Consider U7G C31U, for which the yeast fitness amounted to 0.98.
On to U7G C11U U16A, for which the yeast fitness stood at 0.518.
On to U7G G18C C31A, for which the yeast fitness was not above 0.5.
